procasp7 counter – counter-screen: procaspase-7 (human) activation. P55210. recombinant procaspase-7, Ac-DEVD-pNA absorbance 405 nm; D23A/D198A/D206A triple mutant, cannot self-cleave; scale: DMSO 0, 5 µM enzyme 100. activation, % at 8.5 µM. 330,000 tested, 0.093% active. AID 463210;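 active = percent activation above the screen-wide mean plus 3 SD, cut at about 25% in these data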
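buffer or medium = Zinc-free HEPES/NaCl buffer, pH 7.4 | material = Procaspase-7 triple mutant (PC-7 D3A) | input = 2 µM procaspase-7 mutant as dispensed | signal = Epi-absorbance of released pNA at 405 nm, two timepoints | timing = 1 h preincubation, 2 h reaction | replicates = singlicate compound testing | evaluation = % activation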
PLC-beta3 inh – blocks human PLC-beta3 enzyme activity; Purified PLC-beta3, fluorogenic substrate, fluorescence; inhibition, % at 12.2 µM; AID 720704; Q01970; 370,000 tested, 0.18% active;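 also: 0% = median of compound wells on plate and 100% = full blocker control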
procasp3 activ – procaspase-3 (human) activation. P42574. recombinant procaspase-3 D3A, Ac-DEVD-pNA absorbance 405 nm. activation, % at 8.5 µM. 330,000 tested, 0.11% active. AID 463141;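 active = activation above the mean of all tested compounds plus 3 SD, cut at about 21% in these data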;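 also: 0% = DMSO alone and 100% = DMSO wells spiked with extra 5 µM PC-3 D3A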
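Compound: 8.5 µM single point, 0.8% DMSO / Material: Autoprocessing-dead procaspase-3 D3A mutant enzyme / Timing: 1 h preincubation plus 2 h reaction at 25 °C / Medium: Zinc-free HEPES/NaCl buffer with 0.01% Triton X-100 at pH 7.4 / Technique: 405 nm absorbance of p-nitroaniline, reads at 0 and 120 min / Repeats: one well per compound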
PLC-gamma1 inh – blocks human PLC-gamma1 enzyme activity | purified PLC-gamma1, fluorogenic substrate, fluorescence | AID 720700 | inhibition, % at 12.2 µM | 370,000 tested, 0.84% active | P19174; in the data active = inhibition above about 9.5%
Target sequence (P19174 whole entry, looked up): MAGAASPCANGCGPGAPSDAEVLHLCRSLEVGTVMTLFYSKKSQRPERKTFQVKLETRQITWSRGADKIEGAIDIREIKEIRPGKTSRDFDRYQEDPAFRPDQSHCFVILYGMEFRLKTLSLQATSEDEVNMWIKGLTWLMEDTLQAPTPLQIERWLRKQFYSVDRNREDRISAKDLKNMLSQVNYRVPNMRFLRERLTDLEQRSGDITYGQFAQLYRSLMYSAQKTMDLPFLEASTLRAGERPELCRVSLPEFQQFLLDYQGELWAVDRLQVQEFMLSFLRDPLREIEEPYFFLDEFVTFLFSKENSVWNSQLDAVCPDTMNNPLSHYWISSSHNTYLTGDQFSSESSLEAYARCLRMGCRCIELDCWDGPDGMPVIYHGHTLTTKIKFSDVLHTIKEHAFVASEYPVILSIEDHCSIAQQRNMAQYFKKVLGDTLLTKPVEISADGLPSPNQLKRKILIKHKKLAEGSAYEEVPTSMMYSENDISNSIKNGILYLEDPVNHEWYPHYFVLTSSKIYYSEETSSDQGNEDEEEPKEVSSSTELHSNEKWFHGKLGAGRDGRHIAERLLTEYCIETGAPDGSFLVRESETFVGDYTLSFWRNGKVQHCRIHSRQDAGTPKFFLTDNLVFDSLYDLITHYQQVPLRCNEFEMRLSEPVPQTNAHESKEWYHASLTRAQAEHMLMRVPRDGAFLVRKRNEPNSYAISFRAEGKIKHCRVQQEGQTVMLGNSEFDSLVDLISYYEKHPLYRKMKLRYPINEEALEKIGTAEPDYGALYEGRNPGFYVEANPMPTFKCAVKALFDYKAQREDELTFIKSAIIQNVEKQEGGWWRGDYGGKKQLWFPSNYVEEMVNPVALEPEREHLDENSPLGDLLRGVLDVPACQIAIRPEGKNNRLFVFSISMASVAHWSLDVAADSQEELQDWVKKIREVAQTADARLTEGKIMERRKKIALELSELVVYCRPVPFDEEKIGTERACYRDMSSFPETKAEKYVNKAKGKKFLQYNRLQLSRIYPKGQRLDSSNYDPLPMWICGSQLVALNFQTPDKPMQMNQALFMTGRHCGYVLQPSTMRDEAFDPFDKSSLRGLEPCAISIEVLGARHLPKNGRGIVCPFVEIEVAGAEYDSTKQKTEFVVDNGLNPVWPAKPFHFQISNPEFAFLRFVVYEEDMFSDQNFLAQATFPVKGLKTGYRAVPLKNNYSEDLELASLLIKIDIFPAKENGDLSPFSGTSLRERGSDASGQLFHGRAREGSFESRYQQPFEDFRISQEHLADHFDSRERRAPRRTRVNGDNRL
HGIII-sPLA2 inh – Blocks human group III sPLA2 activity; Q9NZ20; QFRET BODIPY PC-A2 liposome hydrolysis, fluorescence; inhibition, % at 12.2 µM; 370,000 tested, 0.56% active; AID 743126;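 active = inhibition above mean plus 3 SD of compounds lying within the high and low control bounds, cut at about 19% in these data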;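 also: 0% = median of test compound wells and 100% = no enzyme DMSO wells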
PLCgamma1 ctr – PLC-gamma1 inhibition, counter-screen for PLC-beta3 hits | shares compounds with PLC-gamma1 inh | purified PLC-gamma1, fluorogenic substrate, fluorescence | inhibition, % at 12.3 µM | 3,300 tested, 3.1% active | AID 743258; in the data active = inhibition above about 9.5%
PLCbeta3 conf – human PLC-beta3 inhibition, confirmation; purified PLC-beta3, fluorogenic substrate fluorescence; 3,300 tested, 1% active; AID 743261; inhibition, % at 12.3 µM; shares compounds with PLC-gamma1 inh
* marks the source's active call; other numbers are inactive results; . = no result given. Compounds with a hit are over-represented: about 1.6% of the library has one in this group of screens. Rule as the data show it, unless noted: active = inhibition above about 11%; inactive = the rest.

SMILES	procasp7 counter	PLC-beta3 inh	procasp3 activ	PLC-gamma1 inh	HGIII-sPLA2 inh	PLCgamma1 ctr	PLCbeta3 conf
CC(NS(C)(=O)=O)C(c1cccs1)N1CCN(C)CC1 (stereo unspecified)	9.3	3.2	2.4	10.8*	3.7	-4.4	0.3
Nc1nc2c(ncn2[C@@H]2O[C@H](CNC(=O)[C@H](N)C3CCCCC3)[C@@H](O)[C@H]2O)c(=O)[nH]1	.	-0.4	.	1.9	2.3	.	.
COc1ccccc1NC(=O)COc1ccc(C(=O)OCC(=O)NC(C)(C)C)cc1OC	8.3	0.5	4.0	12.6*	5.6	-4.2	-3.3
CCOC(=O)CSc1nnc(NC(=O)c2cccc([N+](=O)[O-])c2)s1	7.8	12.8*	1.8	4.8	-1.6	-3.1	0.2
CCOC(=O)c1ccc(NC(=O)CSc2nnc(SCc3cccc4ccccc34)s2)cc1	.	8.7	.	12.1*	-1.2	-4.8	-6.6
COc1ccc(N=Cc2c(C)[nH][nH]c2=O)cc1	-1.6	8.1	-7.5	9.9*	9.7	0.8	1.4
O=S1(=O)c2ccc(N3CC[C@H](O)C3)cc2OCCCN1C1CC1	.	-3.5	.	-2.7	9.8	.	.
CCN1CCN(C(=O)CN(CCc2ccccc2)S(C)(=O)=O)CC1	-1.3	3.2	1.5	9.9*	-2.7	-6.1	-0.3
O=C(/C=C/c1cccs1)Nc1ccc([N+](=O)[O-])cc1	2.9	4.9	3.2	12.3*	-3.4	5.3	5.8
COc1ccccc1-n1cnnc1SC(C)C(=O)Nc1ccc(NC(C)=O)cc1 (stereo unspecified)	1.4	-6.7	9.8	4.1	4.9	.	.
CC(O)c1cc2c(s1)c1cnn(Cc3ccccc3F)c(=O)c1n2C (stereo unspecified)	-8.3	.	-0.5	.	.	.	.
COc1cccc(C(c2c(C)[nH]n(-c3ccccc3)c2=O)c2c(C)[nH]n(-c3ccccc3)c2=O)c1OC	5.3	6.6	-5.3	18.1*	-7.5	-6.5	-3.6
COc1ccc(Cn2cc(CN3CC=CS3(=O)=O)nn2)cc1	.	-0.5	.	-0.8	7.3	.	.
CCN(CCNCC(O)COc1ccccc1C(C)C)c1cccc(C)c1 (stereo unspecified)	-10.1	-1.1	-3.6	16.9*	-11.3	1.3	1.9
CCCC1CCC2(CCC(=O)N2CCSc2ccccc2)CC1 (stereo unspecified)	.	4.4	.	3.7	2.7	.	.
COc1ccc(N2CCCN(CC(=O)Nc3ccc(Cl)c(Cl)c3)CC2)cc1	.	1.3	.	-1.1	14.8	.	.
O=[N+]([O-])c1ccccc1S(=O)(=O)N1CCc2ccccc2C1	4.0	12.4*	15.0	1.9	1.9	-6.0	-2.4
Cc1ccc(CCNC(=O)CS(=O)Cc2nc(-c3ccccc3Cl)oc2C)cc1 (stereo unspecified)	5.8	-2.6	0.7	9.7*	-10.4	-5.7	-4.2
COc1cc(OC)cc(-c2c(-c3cccs3)c3cc(-c4ccc5cc[nH]c5c4)ccc3n2C)c1	8.3	-316.1	-0.3	-214.3	17.0	.	.
CCc1nc2c(OCC(=O)c3ccc(Cl)cc3Cl)cccn2c1N(C)C(=O)c1cccs1	.	3.0	.	-2.1	-63.6	.	.
O=C(O)c1ccc(S(=O)(=O)N2CCCc3ccccc32)cc1	4.2	0.1	0.5	9.9*	1.9	-4.2	0.7
CCCN1CCC(NC(=O)C2CCN(C(C)=O)CC2)CC1	-9.7	-1.2	4.1	1.4	-0.3	.	.
CC1CC(C)CN(C(=O)c2ccc(CSc3nc4ccncc4[nH]3)cc2)C1 (stereo unspecified)	-2.3	14.1*	4.7	8.8	-23.8	-9.8	-4.0
CC(=O)NC(CC(=O)NCCN1C(=O)S/C(=C\c2ccccc2)C1=O)c1ccccc1 (stereo unspecified)	-0.3	-7.1	-6.3	0.7	9.9	.	.
CCOc1ccc(-n2c(SCC(=O)Nc3cc(C)on3)nc3c(c2=O)SCC3)cc1	6.1	-8.1	-3.3	3.2	8.9	.	.
CCC(=O)NC(c1ccco1)c1cc(Cl)c2cccnc2c1O (stereo unspecified)	-14.9	-47.1	-10.6	-45.7	16.0	.	.
